SUMO1-SIM PPI = SUMO1-SIM interaction modulation; SUMO1 binding to a labelled peptide, TR-FRET, 1 h; inhibition, % at 20 µM; 360,000 compounds, 0.33% hits; AID 602429; in the data active means inhibition above about 37%
Target sequence (P63165 whole entry, looked up): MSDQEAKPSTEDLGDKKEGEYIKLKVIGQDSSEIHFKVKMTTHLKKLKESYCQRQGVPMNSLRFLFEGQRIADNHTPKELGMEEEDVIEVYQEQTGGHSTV
STEP inh = inhibitors of human striatal-enriched phosphatase STEP. recombinant STEP, OMFP fluorogenic substrate, fluorescence. inhibition, % at 20 µM. P54829. 360,000 compounds, 0.25% hits;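 active means inhibition at 20 µM, scaled per plate between control wells, above about 37%, limit read from the data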;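 further: 0% = DMSO with enzyme and substrate and 100% = substrate only without enzyme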
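Test system: STEP tyrosine phosphatase / Reagent: OMFP at 25 µM / Doses: 20 µM, 1% DMSO / Read-out: percent inhibition scaled to no-enzyme and uninhibited-enzyme controls, plate-pattern corrected / Detection: FITC-channel fluorescence of OMFP product / Medium: Bis-Tris buffer pH 6.0, 2.5 mM DTT, 0.005% Tween 20 / Schedule: 20 min at room temperature, dark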
Scp1 inh = inhibitors of human Scp-1 phosphatase; AID 493091; 340,000 compounds, 0.88% hits; Recombinant Scp1, phosphopeptide, malachite green phosphate absorbance; inhibition, % at 20 µM;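 active means inhibition above about 50% at 20 µM, limit read from the data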;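 further: plate controls were DMSO wells with enzyme for no effect and wells lacking enzyme for full effect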
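Incubation: 45 min enzyme reaction at room temperature / System: truncated SCP-1 phosphatase (76-261aa) / Reagent: Phospho 17-mer peptide substrate / Buffer or medium: Acidic Tris acetate buffer with magnesium and detergent / Signal: absorbance at 630 nm / Doses: one concentration, 20 µM, with 1.0% DMSO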
DNMT1 inh = inhibitors of human DNMT1. P26358. DNMT1 molecular beacon, Hinp1I cleavage, fluorescence. inhibition (reported as % activation of signal), % at 10 µM. 360,000 compounds, 0.83% hits; in the data active means inhibition above about 50%
NadD block = NadD (S. aureus) enzyme inhibition | purified NadD enzyme, colorimetric absorbance read-out | inhibition, % at 20 µM | 360,000 compounds, 0.78% hits; in the data active means inhibition above about 26%
LMPTP inh = blocks human LMPTP phosphatase | P24666 | recombinant LMPTP-A, OMFP fluorogenic substrate, fluorescence intensity | inhibition, % at 20 µM | 360,000 compounds, 0.22% hits | AID 651560;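 active means compounds that cut the enzyme signal by at least half of the control window in the single-dose screen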;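 further: plate controls were DMSO wells with enzyme plus substrate for no effect and substrate without enzyme for full effect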
Target sequence (P24666 whole entry, looked up): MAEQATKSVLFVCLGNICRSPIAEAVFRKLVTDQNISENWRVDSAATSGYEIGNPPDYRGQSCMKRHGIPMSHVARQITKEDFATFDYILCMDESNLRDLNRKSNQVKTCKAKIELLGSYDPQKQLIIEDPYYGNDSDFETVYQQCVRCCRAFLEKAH
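test system = LMPTP-A | amount = 0.625 nM LMPTP-A final | reagent = fluorogenic phosphatase substrate OMFP at 400 µM final | incubation = 50 min at room temperature | benchmarks = no-enzyme low control, uninhibited high control | medium = Bis-Tris pH 6.0, DTT, detergent | signal = fluorescence intensity of OMFP turnover product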
NadD inh conf = confirmation of Staphylococcus aureus NadD inhibitors | shares compounds with NadD block | purified S. aureus NadD, colorimetric enzyme assay | inhibition, % at 20 µM | 2,000 compounds, 13% hits | AID 624309; in the data active means inhibition mostly above about 42%, no sharp cut-off; inactive means mostly below about 42%
The depositor's hits bear a star; · = not tested or not shown. Compounds with a hit are over-represented: about 2.4% of the library has one in this group of screens.

SMILES	SUMO1-SIM PPI	STEP inh	Scp1 inh	DNMT1 inh	NadD block	LMPTP inh	NadD inh conf
CCNc1sc(C(=O)c2cccs2)c(N)c1-c1nc2ccccc2s1	-6	2	-6	-6	30*	3	0
CC(=O)c1nnn(-c2nc(N)nc(N(c3ccccc3)c3ccccc3)n2)c1C	1	-3	-7	-6	5	2	·
Cc1ccc(C)c(C(=O)CCC(=O)N2CCN(c3ncccn3)CC2)c1	6	-3	-9	0	1	0	·
COc1cccc(/C=C2\SC(=O)N(CC(=O)NC3C=CS(=O)(=O)C3)C2=O)c1 (stereo unspecified)	-31	1	-7	8	1	-1	·
COc1ccc(-c2c/c(=N\c3nc(-c4ccccc4)c(C)s3)c3ccccc3o2)cc1O	-21	2	24	-8	39*	7	18
O=c1[nH]c2cc3c(cc2cc1CN(Cc1ccccc1)Cc1nnnn1Cc1ccco1)OCCO3	16	4	-2	4	33*	26	15
CCCCOc1ccc(-c2nc(-c3cccnc3)no2)cc1	-1	-1	-13	-3	0	2	·
CCOc1ccc(CCN2C(=O)C(=O)N([C@@H](CC(C)C)CN3CCC[C@H]3CN3C(=O)C(=O)NC[C@@H]3Cc3ccccc3)C[C@@H]2Cc2ccccc2)cc1	6	·	·	·	34*	6	38
Cc1ccc(NS(=O)(=O)c2cc(NC(=O)c3ccc4c(c3)NC(=O)CS4)ccc2C)c(C)c1	6	6	-3	-16	34*	4	24
CCOc1ccc(/C=C2\SC(=O)N(c3ccc(O)cc3)C2=O)cc1OC	·	·	-2	·	·	·	·
CCc1cccc(NC(=O)c2cccc(S(=O)(=O)N3CCN(C)CC3)c2)c1	-2	-1	-1	1	1	0	·
COC(=O)c1ccc(C(=O)Nc2ccc3nc(-c4cccnc4)[nH]c3c2)cc1	31	-1	-7	-6	-3	-1	·
O=C(Nc1nc(-c2ccccn2)cs1)c1ncc(Cl)c(Cl)c1Cl	8	9	11	-4	36*	5	5
CC(C)N1C(=O)/C(=C/c2nc3ccccc3c(=O)n2-c2ccccc2)c2ccccc21	-15	0	-2	-6	7	3	·
O=C(c1ccc2c(=O)n(Cc3ccco3)c(=S)[nH]c2c1)N1CCN(c2ccccc2)CC1	5	3	-10	-2	28*	1	24
Cc1ccc(C(=O)OCC(=O)Nc2sc3c(c2C#N)CCCC3)cc1NC(=O)c1ccco1	11	5	-2	-7	59*	4	17
Cc1ccc(-c2cc(C(=O)Nc3sc4c(c3C(=O)NCc3ccco3)CCC4)[nH]n2)c(O)c1	7	2	-4	-10	36*	11	0
CCCN(CCC)Cc1cc2ccccc2c2c1COC2	-5	-2	-2	9	-7	-1	·
O=C(CNC(=O)c1nc[nH]c1C(=O)N1CCc2ccccc2C1)OCc1ccccc1	10	-3	0	2	4	-2	·
Cc1cc(C(=O)NNC(=O)C2CCCC2)c(C)o1	0	0	-4	-1	-3	-2	·
Cc1ccc(NC(=O)C2(c3ccccc3)CCCC2)nc1	1	3	-6	3	32*	0	2
CC1(C)CC(=O)C2=C(C1)c1c(ccc3ccccc13)NC2c1ccc(Br)o1 (stereo unspecified)	-9	-2	-2	-4	37*	3	37
COc1cccc(-c2cc(C(F)(F)F)nc(-n3cncn3)n2)c1	-3	0	-8	-4	-3	-2	·

Compound activity from PubChem.
